UPR CHOP act = activators of apoptotic CHOP UPR arm, primary screen, cell-based, CHO-CHOP luciferase reporter, luminescence, uHTS. UPR activation; percent of tunicamycin response over DMSO baseline. activation, % at 10 µM. 0.34% of 330,000 active. AID 449763, 2010;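 active = at 10 µM dose, activation of 40% or more, normalized to positive control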
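Test system: CHO CHOP reporter cells. Input: 500 CHO-CHOP cells per well. Medium: F12 with 10% FBS. Technique: luciferase luminescence. Measure: percent activation relative to tunicamycin control. Dosing: 10 µM compound, 0.5% DMSO. Timing: 16-18 h cell attachment, then 6 h compound exposure, 37 °C.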
CHOP inhibitor = inhibitors of CHOP promoter induction, primary screen, cell-based, unfolded protein response, luciferase reporter; CHO-K1 CHOP-promoter luciferase, tunicamycin-induced, 15-18 h; inhibition, % at 10 µM; 3.8% of 220,000 active;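 active = compounds that reduced the stress-induced luciferase reporter signal by more than about 70% of percent inhibition, limit read from the data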
Dynein cargo inh = inhibitors of GR-EGFP nuclear translocation, primary screen, dynein cargo transport inhibitor project, imaging, high-content, 3617.4 mouse cells; AID 1381, 2008; test concentration mostly 20 µM; stimulated with dexamethasone, 1 µM; active compounds read low; z-score, hits read low; 0.47% of 220,000 active;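 active = plate z-score of nuclear minus cytoplasmic receptor signal below a set negative limit, without overly bright fluorescence or cell loss, cut at about -3.5 in these data, passing the limit was not always enough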;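 note: z-score of nuclear minus cytoplasmic ring GR-EGFP intensity difference per well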
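medium = tetracycline-free induction medium containing charcoal-stripped FBS | probe or stimulus = dexamethasone, 1.0 µM final | timing = 48 h induction, then 1 h compound, then 30 min agonist, 37 °C | detection = automated 10x imaging of fixed Hoechst-stained cells | read-out basis = nuclear versus cytoplasmic GR-EGFP signal, averaged per well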
T cruzi inh = inhibitors of intracellular T. cruzi growth, primary screen, luminescence, NIH3T3 host cells; T. cruzi beta-gal in NIH3T3, 90 h; inhibition, % (test concentration not listed); 1.4% of 300,000 active; AID 1885, 2009;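 active = mean inhibition across valid replicates above about 55%, limit read from the data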;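 note: signal also drops with host cell toxicity which is not excluded here; higher percent means less beta-gal luminescence so fewer parasites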
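System: Mouse NIH/3T3 fibroblasts infected with β-gal-expressing T. cruzi Tulahuen C4 | Quantity: NIH/3T3 cells, 5,000 per well | Reagent: 5000 reporter trypomastigotes per well | Dosing: Compound pinned at 50 nL/well, DMSO | Schedule: 3 h host attachment, then at least 90 h co-culture | Detection: GalScreen luminescence, 60 min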
UPR XBP1 act = activators of adaptive XBP1 UPR arm, primary screen, cell-based, CHO-XBP1 luciferase reporter, luminescence, uHTS. activation, % at 20 µM. AID 463104, 2010. 0.33% of 330,000 active. IRE1-XBP1 UPR activation; percent of tunicamycin response, DMSO as zero;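 active = versus positive control, 20 µM dose yields 30% or more activation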
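incubation = overnight seeding at 37 °C, 6 h compound treatment at 37 °C | assay system = CHO-XBP1 cells stably carrying IRE1-XBP1-driven luciferase reporter | input = 1000 cells per well | detection = luciferase luminescence | dosing = single point, 20 µM final compound, 1% DMSO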
L major viab = Leishmania major promastigote growth inhibition, primary screen. Leishmania major promastigotes, resazurin fluorescence viability. inhibition, % at 10 µM. 9% of 200,000 active. AID 1063, 2008; in the data active = inhibition above about 50%;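 note: promastigotes grown with compound for 44 hours at 28 °C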
A number is an active result; n = inactive; u = inconclusive; x = not tested or not shown. The full list was thinned out, with hits kept by preference.

SMILES	UPR CHOP act	CHOP inhibitor	Dynein cargo inh	T cruzi inh	UPR XBP1 act	L major viab
O=C(c1ccc(COc2ccc(Cl)cc2)o1)N1CCN(Cc2ccc3c(c2)OCO3)CC1	n	n	n	u	n	n
COc1ccc(CN(C(=S)Nc2ccccc2)C2CC(=O)N(c3ccccc3)C2=O)cc1 (configuration not stated)	n	n	n	n	n	n
CCOC(=O)c1ccc(NC(=O)Cn2nc(C)c3ccccc3c2=O)cc1	n	x	x	n	n	x
Cc1ccc(C(=O)N/N=C\c2ccc[nH]2)cn1	n	n	n	n	n	n
Cc1ccccc1N1CCN(C(=O)c2cc(C3CC3)nn2-c2ccccc2)CC1	n	x	x	x	n	x
OCCC1CN(Cc2ccc3nonc3c2)CCN1Cc1ccsc1 (configuration not stated)	n	n	n	70	n	n
COc1ccc2c(c1)Sc1ccccc1N2	x	n	n	n	x	100
NC(=O)CC(NC(=O)Cc1ccc(Br)cc1)c1ccc(NCc2ccc(F)c(F)c2)c([N+](=O)[O-])c1 (configuration not stated)	n	76	n	n	n	x
Cc1ccc(S(=O)(=O)NCC(=O)OCC(=O)NCc2ccc(F)cc2)cc1	n	n	n	n	n	n
Cn1c(=O)c2c(nc(NC3CCCCC3)n2CC(=O)C23CC4CC(CC(C4)C2)C3)n(C)c1=O	n	81	n	n	n	n
Cc1ccc(C)c(C(=O)OCC(=O)Nc2ccc(N3CCOCC3)cc2)c1	n	n	n	n	n	n
OC(COc1ccc2cc(Br)ccc2c1)CN1CCOCC1 (configuration not stated)	n	n	n	n	n	60
Cc1[nH]c2ccc(F)cc2c1CCN(Cc1cccnc1)C(=S)Nc1ccccc1	n	n	n	60	n	100
Cc1cc(C)c2c(N)c3cccc(C)c3nc2n1	x	n	n	57.6	x	100.4
CCN(CC)c1ncnc2c1[nH]c1ccccc12	n	n	n	n	n	60
C=CCC(C(=O)Oc1c(C(C)(C)C)cc(C)cc1C(C)(C)C)c1ccccc1 (configuration not stated)	n	x	x	x	n	x
CCOC(=O)c1cccc(-n2c(C)cc(C=O)c2C)c1	n	n	n	n	n	n
CCOC(=O)N1CCC(NCCNC(=O)c2ccc(Cl)cc2)CC1	n	n	n	n	n	91
O=C(c1cccc(S(=O)(=O)N2CCCC2)c1)N1CCN(Cc2ccccc2)CC1	n	x	x	x	n	x
COc1cc(/C=C2\SC(=O)N(c3cccc(Cl)c3)C2=O)cc([N+](=O)[O-])c1O	n	105.2	n	x	n	n
C[C@@H]1C(c2cccc(Cl)c2)=NN(c2ccc(Br)cc2)[C@H]1C(=O)N1CCOC1=O	n	x	x	x	n	x
N#CC1(NC(=O)COC(=O)Cn2[nH]c(=O)c3ccccc3c2=O)CCCCC1	n	x	x	n	n	x
CCc1cc2ccc(OC)cc2nc1SCC(=O)Nc1cc(C)on1	n	82	n	n	n	n
Cc1noc(C)c1C(=O)Nc1cccc(S(=O)(=O)N2CCOCC2)c1	n	x	x	x	n	x
Cc1ccc(NC(=O)CSc2nnc(-c3ccccc3C)o2)cc1C	n	70	n	n	n	n
SMILES	UPR CHOP act	CHOP inhibitor	Dynein cargo inh	T cruzi inh	UPR XBP1 act	L major viab
Cc1onc(-c2ccccc2Cl)c1C(=O)Nc1ccccc1	n	n	n	n	n	n
CCN1CCN(CCOc2cccc(Cl)c2Cl)CC1	n	n	n	78	n	86
CC1CCc2nc(NC(=O)c3ccco3)sc2C1 (configuration not stated)	n	70.6	n	n	n	n
Nc1nc(NCc2ccccc2)nc(NCc2ccccc2)c1[N+](=O)[O-]	n	n	n	n	n	n
Cc1nn(-c2ccccc2)c(Cl)c1C(=O)Nc1nnc(C2CCCC2)s1	n	80	n	n	n	n
Cc1cc(NC(=O)Nc2cccc([N+](=O)[O-])c2)no1	n	n	n	n	n	n
CC(=O)Nc1ccc(S(=O)(=O)NCc2nc(-c3cccc(C)c3)no2)cc1	n	x	x	n	n	x
CNC(=O)c1nc(C)n(-c2ccc(Cl)cc2Cl)n1	n	n	n	n	n	n
CC(=O)c1ccc(NS(=O)(=O)c2cccc(C(=O)Nc3ccccc3C(=O)O)c2)cc1	n	x	x	n	n	x
O=C1/C(=C/c2cccnc2)SC(=S)N1C1CCS(=O)(=O)C1 (configuration not stated)	n	n	n	n	n	92.2
COc1ccccc1NC(=O)C1=C(C)Nc2nnnn2C1c1ccccn1 (configuration not stated)	n	n	n	n	n	85
CCc1ccc(-c2cn3nc(C)c(C)nc3n2)cc1	n	92	n	n	n	n
COCc1cc(=O)n2[nH]c(-c3cccc(Br)c3)cc2n1	n	n	n	n	n	100
CCN(CCn1cccn1)C(=O)C1CCC(=O)N(CCc2cccc(F)c2)C1 (configuration not stated)	n	x	x	n	n	x
COc1ccc(N2CCC(CNS(=O)(=O)c3cccc(C(F)(F)F)c3)C2)cc1 (configuration not stated)	n	74	n	x	n	n
COC(=O)N/N=C/c1ccc(-c2cccc(Cl)c2)o1	n	n	n	n	n	61.1
COCC(=O)N1CCC(Oc2ccc(C(=O)NC(C)c3csc(C)n3)cc2)CC1 (configuration not stated)	n	x	x	n	n	x
CCOc1ccc(CNCCCSc2ncccn2)cc1	n	x	x	55	n	x
Cc1csc2c(N3CCN(C(=O)Nc4ccc(OC(F)(F)F)cc4)CC3)ncnc12	n	n	n	n	n	x
CCOc1ccccc1N1CCN(C(=O)c2c(Cl)cnn2C)CC1	n	x	x	n	n	x
COc1ccc(OCC(=O)N2c3ccccc3CCc3ccccc32)cc1	n	n	n	n	n	n
COc1ccc2c(c1)CC/C(=C\Nc1ccc3c(c1)OCO3)C2=O	n	n	n	n	n	n
OCC1(Cc2ccccc2F)CCCN(Cc2c(F)ccc(F)c2F)C1 (configuration not stated)	n	x	x	n	n	x
O=C(Nc1ccc(C(=O)N2CCOCC2)cc1)c1cnn2c(C(F)F)cc(-c3ccccc3)nc12	n	n	n	n	n	n

Source: PubChem BioAssay (several laboratories)
